ChEMBL document CHEMBL3864141, “Cyclic non-opioid dynorphin A analogues for the bradykinin receptors” (Bioorg Med Chem Lett, 2016)
Positions of bridges follow the written chain, without caps; N, C: chain ends. Non-standard residues stand in square brackets, D forms with d. Residues, ends and D or L forms follow the SMILES beside them. Nle = CCCC[C@H](N)C(=O)O

Columns and labels:
[1] = Half life in rat plasma by RP-HPLC method; assay type: ADME, cell-free
In short: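 Peptide incubated in rat plasma at 37 °C and sampled at 1, 2, 4 and 8 h. Quenched samples were analysed by RP-HPLC. Half-life was calculated as t1/2 = 0.693/b, where b is the slope of the linear fit.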

[2] = Displacement of [3H]BK from bradykinin receptor in rat brain membranes at pH 6.8 after 2 hrs by liquid scintillation counting method; assay type: cell membranes, Membrane
In short: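 Competitive binding of [3H]BK to rat brain membranes at pH 6.8. Non-specific binding was defined with 10 μM kallidin. IC50 values were obtained by nonlinear least-squares regression of data from at least two independent experiments run in duplicate, and were also reported as logarithmic values.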

[3] = Displacement of [3H]DALKD from bradykinin receptor in rat brain membranes at pH 6.8 after 2 hrs by liquid scintillation counting method; assay type: cell membranes, Membrane

half-life [1]	IC50 [2]	pIC50 [2]	IC50 [3]	pIC50 [3]	SMILES
5.5 h	191 nM	6.72	–	–	CC[C@H](C)[C@@H]1NC(=O)[C@H](CCCNC(=N)N)NC(=O)[C@H](CC(C)C)NC(=O)[C@H](Cc2ccccc2)NC(=O)CC[C@@H](C(=O)N[C@@H](CCCCN)C(=O)O)NC(=O)[C@H](CCCNC(=N)N)NC1=O (FLRIREK-OH; lactam N-6)
–	–	–	78 nM	7.11	CCCC[C@H](NC(=O)[C@H](CCCCN)NC(=O)[C@@H]1CCCN1C(=O)[C@H](CCCCN)NC(=O)[C@@H](N)CCCC)C(=O)N[C@@H](CCCCN)C(=O)O (H-[Nle]KPK[Nle]K-OH)
–	302 nM	6.52	–	–	CC[C@H](C)[C@@H]1NC(=O)[C@H](CCCNC(=N)N)NC(=O)[C@H](CC(C)C)NC(=O)[C@H](CCCCN)NC(=O)CC[C@@H](C(=O)N[C@@H](CCCCN)C(=O)O)NC(=O)[C@H](CCCNC(=N)N)NC1=O (KLRIREK-OH; lactam N-6)
–	1510 nM	5.82	–	–	CC[C@H](C)[C@@H]1NC(=O)[C@H](CCCNC(=N)N)NC(=O)[C@H](CC(C)C)NC(=O)CC[C@@H](C(=O)N[C@@H](CCCCN)C(=O)O)NC(=O)[C@H](CCCNC(=N)N)NC1=O (LRIREK-OH; lactam N-5)
